Source: ChEMBL document CHEMBL1154611 (J Med Chem, 2009)
Converted amounts (≈) assume the structure as drawn.

How the values were obtained:
Motilin receptor = Motilin receptor (Oryctolagus cuniculus, UniProt A5A4K8); assay: Agonist activity at motilin receptor in rabbit smooth muscle assessed as maximal possible tissue contraction; format: functional
In short: (§1)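 Rabbit smooth muscle contractility assay. EC50 is the concentration giving 50% of the maximal possible contraction. Tachyphylaxis is the % contractile response to an EC90 drug concentration after three cycles of administration and washout.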

hERG (KCNH2) [1] = target: T1, hERG (KCNH2) (Homo sapiens, UniProt Q12809); assay: Inhibition of human ERG expressed in HEK cells at 300 uM; format: cell-based, HEK293; settings: HEK cells expressing human ERG
T1 sequence (Q12809 whole entry): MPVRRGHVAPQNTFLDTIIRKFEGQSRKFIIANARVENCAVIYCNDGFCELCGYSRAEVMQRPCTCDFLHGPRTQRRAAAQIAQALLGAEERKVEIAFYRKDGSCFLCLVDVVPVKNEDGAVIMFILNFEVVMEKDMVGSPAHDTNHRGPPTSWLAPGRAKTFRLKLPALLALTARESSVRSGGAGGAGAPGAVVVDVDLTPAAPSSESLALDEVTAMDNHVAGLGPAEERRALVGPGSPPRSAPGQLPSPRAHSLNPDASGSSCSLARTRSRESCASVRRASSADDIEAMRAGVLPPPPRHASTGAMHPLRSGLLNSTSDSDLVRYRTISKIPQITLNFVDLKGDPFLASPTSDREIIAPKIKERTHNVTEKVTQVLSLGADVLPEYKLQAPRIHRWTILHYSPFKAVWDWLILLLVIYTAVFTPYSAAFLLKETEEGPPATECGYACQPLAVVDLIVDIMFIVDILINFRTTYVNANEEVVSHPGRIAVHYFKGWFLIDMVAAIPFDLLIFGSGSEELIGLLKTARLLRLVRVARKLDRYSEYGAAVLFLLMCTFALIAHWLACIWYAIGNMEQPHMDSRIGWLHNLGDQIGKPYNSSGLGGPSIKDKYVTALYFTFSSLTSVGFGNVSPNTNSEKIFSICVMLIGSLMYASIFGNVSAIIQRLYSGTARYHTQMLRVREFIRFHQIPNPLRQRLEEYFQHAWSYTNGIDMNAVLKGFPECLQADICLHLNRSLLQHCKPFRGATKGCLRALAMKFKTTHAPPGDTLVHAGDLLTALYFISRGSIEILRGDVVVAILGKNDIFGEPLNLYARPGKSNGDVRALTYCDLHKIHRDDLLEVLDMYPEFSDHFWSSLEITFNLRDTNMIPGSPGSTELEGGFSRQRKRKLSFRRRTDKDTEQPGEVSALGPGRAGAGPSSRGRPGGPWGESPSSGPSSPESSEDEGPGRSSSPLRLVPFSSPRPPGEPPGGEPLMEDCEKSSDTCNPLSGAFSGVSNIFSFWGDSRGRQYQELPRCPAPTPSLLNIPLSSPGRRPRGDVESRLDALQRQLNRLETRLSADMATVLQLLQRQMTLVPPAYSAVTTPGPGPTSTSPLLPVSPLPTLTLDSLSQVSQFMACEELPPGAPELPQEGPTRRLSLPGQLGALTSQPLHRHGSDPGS

hERG (KCNH2) [2] = target: T1, hERG (KCNH2); assay: Inhibition of human ERG expressed in HEK cells at 30 uM; format: cell-based, HEK293; settings: HEK cells expressing human ERG
Streptococcus pneumoniae = assay: Antibacterial activity against erythromycin-sensitive Streptococcus pneumoniae ATCC 6301; format: functional
In short: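 MIC, the minimal growth inhibitory concentration, was determined in routine screening against the highly erythromycin-sensitive strain Streptococcus pneumoniae ATCC6301.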

[3] = target: Motilin receptor (Oryctolagus cuniculus) (UniProt A5A4K8); assay: Agonist activity at motilin receptor in rabbit smooth muscle assessed as tachyphylaxis at EC90 concentration after 4th dose; format: functional; in short: as §1
Sequence of Motilin receptor (Oryctolagus cuniculus) (A5A4K8 as listed by the source): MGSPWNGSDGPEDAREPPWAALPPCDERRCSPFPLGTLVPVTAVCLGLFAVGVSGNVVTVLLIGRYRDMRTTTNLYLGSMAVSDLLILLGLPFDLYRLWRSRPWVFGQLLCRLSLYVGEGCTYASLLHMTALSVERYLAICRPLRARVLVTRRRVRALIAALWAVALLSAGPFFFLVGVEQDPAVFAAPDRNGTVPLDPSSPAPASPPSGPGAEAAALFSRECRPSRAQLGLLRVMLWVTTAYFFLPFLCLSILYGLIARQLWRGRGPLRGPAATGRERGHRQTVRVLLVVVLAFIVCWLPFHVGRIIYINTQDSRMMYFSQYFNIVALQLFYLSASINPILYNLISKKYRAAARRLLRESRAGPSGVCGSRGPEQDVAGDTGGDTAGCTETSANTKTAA

Sequence of Motilin receptor (A5A4K8 whole entry): as the sequence (A5A4K8 as listed by the source) above

EC50 (Motilin receptor) | MIC (Streptococcus pneumoniae) | Activity [3] | Structure (SMILES) | inhibition at 300 µM (hERG (KCNH2) [1]) | inhibition at 30 µM (hERG (KCNH2) [2])
1500 nM | – | – | CC[C@H]1OC(=O)[C@H](C)[C@@H](O[C@H]2C[C@@](C)(OC)[C@@H](O)[C@H](C)O2)[C@H](C)[C@@H](O[C@@H]2O[C@H](C)C[C@H](N(C)C(C)C)[C@H]2O)[C@](C)(O)C[C@@H](C)[C@H](OCc2ccc(C(=O)NC)cc2)[C@H](C)[C@@H](O)[C@]1(C)O | – | –
69 nM | 128 µg/mL (≈ 142 µM) | – | CC[C@H]1OC(=O)[C@H](C)[C@@H](O[C@H]2C[C@@](C)(OC)[C@@H](O)[C@H](C)O2)[C@H](C)[C@@H](O[C@@H]2O[C@H](C)C[C@H](N(C)C(C)C)[C@H]2O)[C@](C)(O)C[C@@H](C)[C@H](OCC(=O)Nc2cnccn2)[C@H](C)[C@@H](O)[C@]1(C)O | 88% | 40%
90 nM | – | 86% | CC[C@H]1OC(=O)[C@H](C)[C@@H](O[C@H]2C[C@@](C)(OC)[C@@H](O)[C@H](C)O2)[C@H](C)[C@@H](O[C@@H]2O[C@H](C)C[C@H](N(C)C(C)C)[C@H]2O)[C@](C)(O)C[C@@H](C)[C@H](OCC(=O)NC)[C@H](C)[C@@H](O)[C@H]1C | 67% | 21%
67 nM | > 128 µg/mL | 89% | CCNC(=O)CO[C@@H]1[C@H](C)[C@@H](O)[C@](C)(O)[C@@H](CC)OC(=O)[C@H](C)[C@@H](O[C@H]2C[C@@](C)(OC)[C@@H](O)[C@H](C)O2)[C@H](C)[C@@H](O[C@@H]2O[C@H](C)C[C@H](N(C)C(C)C)[C@H]2O)[C@](C)(O)C[C@H]1C | 75% | 24%
270 nM | – | – | CC[C@H]1OC(=O)[C@H](C)[C@@H](O[C@H]2C[C@@](C)(OC)[C@@H](O)[C@H](C)O2)[C@H](C)[C@@H](O[C@@H]2O[C@H](C)C[C@H](N(C)C(C)C)[C@H]2O)[C@](C)(O)C[C@@H](C)[C@H](OCCCCC(=O)NC)[C@H](C)[C@@H](O)[C@]1(C)O | 45% | 3%
50 nM | 128 µg/mL (≈ 146 µM) | – | CC[C@H]1OC(=O)[C@H](C)[C@@H](O[C@H]2C[C@@](C)(OC)[C@@H](O)[C@H](C)O2)[C@H](C)[C@@H](O[C@@H]2O[C@H](C)C[C@H](N(C)C(C)C)[C@H]2O)[C@](C)(O)C[C@@H](C)[C@H](OCC(=O)NCCOC)[C@H](C)[C@@H](O)[C@]1(C)O | 93% | 33%
2100 nM | – | – | CC[C@H]1OC(=O)[C@H](C)[C@@H](O[C@H]2C[C@@](C)(OC)[C@@H](O)[C@H](C)O2)[C@H](C)[C@@H](O[C@@H]2O[C@H](C)C[C@H](N(C)C(C)C)[C@H]2O)[C@](C)(O)C[C@@H](C)[C@H](OCc2cccc(C(=O)NC)c2)[C@H](C)[C@@H](O)[C@]1(C)O | 100% | 63%
510 nM | > 128 µg/mL | – | CC[C@H]1OC(=O)[C@H](C)[C@@H](O[C@H]2C[C@@](C)(OC)[C@@H](O)[C@H](C)O2)[C@H](C)[C@@H](O[C@@H]2O[C@H](C)C[C@H](N(C)C3CCC3)[C@H]2O)[C@](C)(O)C[C@@H](C)[C@H](OCC(=O)NC)[C@H](C)[C@@H](O)[C@]1(C)O | 53% | 12%
140 nM | 128 µg/mL (≈ 148 µM) | – | CC[C@H]1OC(=O)[C@H](C)[C@@H](O[C@H]2C[C@@](C)(OC)[C@@H](O)[C@H](C)O2)[C@H](C)[C@@H](O[C@@H]2O[C@H](C)C[C@H](N(C)C(C)C)[C@H]2O)[C@](C)(O)C[C@@H](C)[C@H](OCC(=O)NC(C)C)[C@H](C)[C@@H](O)[C@]1(C)O | 89% | 26%
28 nM | 128 µg/mL (≈ 146 µM) | 75% | CC[C@H]1OC(=O)[C@H](C)[C@@H](O[C@H]2C[C@@](C)(OC)[C@@H](O)[C@H](C)O2)[C@H](C)[C@@H](O[C@@H]2O[C@H](C)C[C@H](N(C)C(C)C)[C@H]2O)[C@](C)(O)C[C@@H](C)[C@H](OCC(=O)NC2CCC2)[C@H](C)[C@@H](O)[C@]1(C)O | 100% | 64%
84 nM | 128 µg/mL (≈ 148 µM) | 79% | CC[C@H]1OC(=O)[C@H](C)[C@@H](O[C@H]2C[C@@](C)(OC)[C@@H](O)[C@H](C)O2)[C@H](C)[C@@H](O[C@@H]2O[C@H](C)C[C@H](N(C)C(C)C)[C@H]2O)[C@](C)(O)C[C@@H](C)[C@H](OCCCC(=O)NC)[C@H](C)[C@@H](O)[C@]1(C)O | 56% | 13%
52 nM | > 128 µg/mL | 92% | CC[C@H]1OC(=O)[C@H](C)[C@@H](O[C@H]2C[C@@](C)(OC)[C@@H](O)[C@H](C)O2)[C@H](C)[C@@H](O[C@@H]2O[C@H](C)C[C@H](N(C)C(C)C)[C@H]2O)[C@](C)(O)C[C@@H](C)[C@H](OCC(N)=O)[C@H](C)[C@@H](O)[C@]1(C)O | 51% | 10%
120 nM | > 128 µg/mL | 88% | CC[C@H]1OC(=O)[C@H](C)[C@@H](O[C@H]2C[C@@](C)(OC)[C@@H](O)[C@H](C)O2)[C@H](C)[C@@H](O[C@@H]2O[C@H](C)C[C@H](N(C)C(C)C)[C@H]2O)[C@](C)(O)C[C@@H](C)[C@H](OCC(=O)NC2CCOCC2)[C@H](C)[C@@H](O)[C@]1(C)O | 67% | 23%
79 nM | 128 µg/mL (≈ 140 µM) | – | CC[C@H]1OC(=O)[C@H](C)[C@@H](O[C@H]2C[C@@](C)(OC)[C@@H](O)[C@H](C)O2)[C@H](C)[C@@H](O[C@@H]2O[C@H](C)C[C@H](N(C)C(C)C)[C@H]2O)[C@](C)(O)C[C@@H](C)[C@H](OCC(=O)NCc2ccccc2)[C@H](C)[C@@H](O)[C@]1(C)O | 100% | 67%
25 nM | – | 63% | CC[C@H]1OC(=O)[C@H](C)[C@@H](O[C@H]2C[C@@](C)(OC)[C@@H](O)[C@H](C)O2)[C@H](C)[C@@H](O[C@@H]2O[C@H](C)C[C@H](N(C)C(C)C)[C@H]2O)[C@](C)(O)C[C@@H](C)[C@H](OCC(=O)Nc2ccncn2)[C@H](C)[C@@H](O)[C@]1(C)O | 60% | 16%
160 nM | 128 µg/mL (≈ 142 µM) | – | CC[C@H]1OC(=O)[C@H](C)[C@@H](O[C@H]2C[C@@](C)(OC)[C@@H](O)[C@H](C)O2)[C@H](C)[C@@H](O[C@@H]2O[C@H](C)C[C@H](N(C)C(C)C)[C@H]2O)[C@](C)(O)C[C@@H](C)[C@H](OCC(=O)NCC(F)(F)F)[C@H](C)[C@@H](O)[C@]1(C)O | 82% | 30%
660 nM | – | 95% | CC[C@H]1OC(=O)[C@H](C)[C@@H](O[C@H]2C[C@@](C)(OC)[C@@H](O)[C@H](C)O2)[C@H](C)[C@@H](O[C@@H]2O[C@H](C)C[C@H](N(C)C(C)C)[C@H]2O)[C@](C)(O)C[C@@H](C)[C@H](OCC(=O)N(C)C)[C@H](C)[C@@H](O)[C@]1(C)O | 29% | 8%
31 nM | 128 µg/mL (≈ 149 µM) | 82% | CC[C@H]1OC(=O)[C@H](C)[C@@H](O[C@H]2C[C@@](C)(OC)[C@@H](O)[C@H](C)O2)[C@H](C)[C@@H](O[C@@H]2O[C@H](C)C[C@H](N(C)C(C)C)[C@H]2O)[C@](C)(O)C[C@@H](C)[C@H](OCC(=O)NC2CC2)[C@H](C)[C@@H](O)[C@]1(C)O | 60% | 23%
120 nM | 128 µg/mL (≈ 148 µM) | 87% | CC[C@H]1OC(=O)[C@H](C)[C@@H](O[C@H]2C[C@@](C)(OC)[C@@H](O)[C@H](C)O2)[C@H](C)[C@@H](O[C@@H]2O[C@H](C)C[C@H](N(C)C(C)C)[C@H]2O)[C@](C)(O)C[C@@H](C)[C@H](OCC(=O)NCCO)[C@H](C)[C@@H](O)[C@]1(C)O | 68% | 29%
92 nM | – | – | CC[C@H]1OC(=O)[C@H](C)[C@@H](O[C@H]2C[C@@](C)(OC)[C@@H](O)[C@H](C)O2)[C@H](C)[C@@H](O[C@@H]2O[C@H](C)C[C@H](N(C)C(C)C)[C@H]2O)[C@](C)(O)C[C@@H](C)[C@H](OCC(=O)NOC)[C@H](C)[C@@H](O)[C@]1(C)O | 82% | 33%
150 nM | 128 µg/mL (≈ 144 µM) | – | CC[C@H]1OC(=O)[C@H](C)[C@@H](O[C@H]2C[C@@](C)(OC)[C@@H](O)[C@H](C)O2)[C@H](C)[C@@H](O[C@@H]2O[C@H](C)C[C@H](N(C)C(C)C)[C@H]2O)[C@](C)(O)C[C@@H](C)[C@H](OCCCCCC(=O)NC)[C@H](C)[C@@H](O)[C@]1(C)O | 61% | 13%

Structure (SMILES) | EC50 (Motilin receptor) | MIC (Streptococcus pneumoniae) | Activity [3] | inhibition at 300 µM (hERG (KCNH2) [1]) | inhibition at 30 µM (hERG (KCNH2) [2])
CC[C@H]1OC(=O)[C@H](C)[C@@H](O[C@H]2C[C@@](C)(OC)CC(C)O2)[C@H](C)[C@@H](O[C@@H]2O[C@H](C)C[C@H](N(C)CC)[C@H]2O)C2(C)CC(C)=C(O2)[C@H](C)[C@@H](O)[C@H]1C (single isomer, unassigned) | 7 nM | 64 µg/mL (≈ 91.7 µM) | 22% | 100% | –
CC[C@H]1OC(=O)[C@H](C)[C@@H](O[C@H]2C[C@@](C)(OC)[C@@H](O)[C@H](C)O2)[C@H](C)[C@@H](O[C@@H]2O[C@H](C)C[C@H](N(C)C)[C@H]2O)[C@](C)(O)C[C@@H](C)C(=O)[C@H](C)[C@@H](O)[C@]1(C)O [ERYTHROMYCIN] | 1200 nM | 0.0025 µg/mL (≈ 0.00341 µM) | 97% | – | –
